# High-throughput results from PubChem.
# An excerpt weighted towards active compounds, which were near 4.8% of everything screened.
# CSC inhib = cancer stem cell inhibition; cancer stem cell-like cells viability, luminescence; inhibition, % at 7.5 µM; 300,000 tested, 1.1% active; in the data active = inhibition above about 75%; tested in HMLE shEcad cells
# Mdm2-MdmX inh = human Mdm2/MdmX binding inhibition; SaOS-2 split-luciferase Mdm2/MdmX complementation, luminescence; inhibition, % at 8 µM; 330,000 tested, 3% active;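 active = inhibition of at least 50% at 8 µM in the primary screen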
# SKKanGAS inh = SKKanGAS growth inhibition; 300,000 tested, 1.3% active; inhibition, % at 7.5 µM; S. pyogenes SKKanGAS, kanamycin growth, BacTiter-Glo, 6 h;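 active = mean replicate score, as percent of positive control median, at least 50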;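 also: strain carries kanamycin resistance gene driven by streptokinase promoter and grows in 40 µg/ml kanamycin; loss of luminescence reflects streptokinase promoter inhibition or plain growth inhibition; 0% = median of DMSO wells and 100% = positive control at its reference dose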
# XBP1 UPR activ = adaptive UPR (XBP1) activation; CHO-XBP1 luciferase reporter, IRE1-XBP1 UPR activation, luminescence; percent of tunicamycin response, DMSO as zero; activation, % at 20 µM; 330,000 tested, 0.33% active; AID 463104;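 active = versus positive control, 20 µM dose yields 30% or more activation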;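 also: 100% = tunicamycin at 10 µg/mL and 0% = DMSO only wells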
#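 Assay system: CHO-XBP1 luciferase reporter cells; Schedule: 6 h treatment, 37 °C; Detection: glow luminescence from Steady-Glo reagent; Benchmarks: high control tunicamycin 10 µg/mL final, low control DMSO vehicle only.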
# Beta apoptosis = blocks beta cell apoptosis | 300,000 tested, 0.8% active | protection from apoptosis, % (concentration not given with the values) | INS-1E cytokine-induced death, ATP luminescence, 48 h; percent of positive-control rescue, neutral wells zero;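 active = Every replicate reaches about 75%, or at least half do and their mean reaches it too, limit read from the data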;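 also: 0% = cytokine-treated negative control wells and 100% = positive control rescue; higher means more ATP so stronger rescue from cytokine killing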
# CHOP UPR activ = activators of apoptotic arm of unfolded protein response (CHOP); 330,000 tested, 0.34% active; CHO-CHOP luciferase reporter, UPR activation, luminescence; percent of tunicamycin response over DMSO baseline; activation, % at 10 µM; AID 449763;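 active = at 10 µM dose, activation of 40% or more, normalized to positive control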;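 also: 100% = tunicamycin at 10 µg/mL and 0% = DMSO alone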
#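 Evaluation: % reporter activation, DMSO baseline versus tunicamycin full activation; System: CHO-CHOP luciferase reporter cell line; Input: 500 cells/well; Incubation: 6 h compound treatment, 37 °C; Measured by: Steady-Glo luciferase luminescence; Dosing: one dose, 10 µM in 0.5% DMSO; Buffer or medium: F12 medium, 10% FBS; Benchmarks: positive tunicamycin 10 µg/mL, negative DMSO alone.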
# UPR CHOP confirm = apoptotic UPR (CHOP) activation, confirmed. AID 463112. shares compounds with CHOP UPR activ. CHO-CHOP cells, CHOP-luciferase reporter luminescence; percent of tunicamycin response, DMSO as zero. activation, % at 10 µM. 1,000 tested, 64% active; in the data active = activation above about 33%;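 also: 0% = DMSO wells and 100% = tunicamycin 10 µg/mL wells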
# Starred values were filed as active, the others as inactive; ? = inconclusive; / = not tested or not shown.
SMILES,CSC inhib,Mdm2-MdmX inh,SKKanGAS inh,XBP1 UPR activ,Beta apoptosis,CHOP UPR activ,UPR CHOP confirm
CCN(CC)c1ccc(/C=C2/C(=O)ON=C2C)cc1,7.7,25.8,0.6,2.8,-2.5,4.6,/
Cc1cccc(OCCN2CSC(=S)N(C)C2)c1,58.1,36.2,-0.2,5.8,1.1,58.8*,35.4*
COc1ccc2c(c1OC)C(=O)OC2N1C(=O)CC[C@H]1C(=O)Nc1ccc2c(c1)OCO2 (stereo partly drawn),-2.0,1.1,6.3,-0.1,/,-0.1,/
COc1cccc(-c2nnc(SCC(=O)NC3CCS(=O)(=O)C3)n2C)c1 (stereo not drawn),8.2,-2.1,/,-1.5,-5.0,-0.8,/
O=C(Nc1ccccc1Cl)c1ccc(=O)[nH]n1,-4.2,13.1,-2.1,2.1,-4.9,-1.2,/
Cc1ccc(NC(=O)CN2C(=O)NC(C)(C3CC3)C2=O)c(C)c1 (stereo not drawn),-10.6,13.1,/,-2.1,-1.6,70.0*,-1.4
CN(CC(=O)Nc1cccc(F)c1)C(=O)C1(c2ccccc2)CC1,-12.7,2.1,/,-1.5,6.0,7.0,/
Cc1cc(C)nc(-n2nc(C)cc2Nc2ccccc2)n1,16.2,2.2,79.0*,16.7,84.6*,58.8*,5.0
CCC(=O)Nc1ccc(N2CCN(C(=O)c3ccccc3C)CC2)cc1,-1.4,0.8,-11.1,-3.0,-7.4,-1.1,/
O=C1COc2ccc(C(=O)COC(=O)c3c(F)cccc3Cl)cc2N1,-6.2,3.5,/,2.7,5.1,6.4,/
Cc1nnc2ccc(-c3cccc(NS(=O)(=O)c4cc(F)ccc4F)c3)nn12,13.7,48.9,24.9,3.0,5.4,-1.9,/
Oc1ccc(-c2csc(Nc3ccccn3)n2)cc1O,43.4,-153.6,-0.2,8.9,13.9,167.7*,130.3*
COc1ccc(/C=C/C(=O)Oc2ccc(C)cc2)cc1,-2.1,34.7,23.6,28.7,/,42.7*,39.6*
Cc1ccc(NC(=O)c2cnc(SCC(=O)NCC3CCCO3)n(C)c2=O)cc1C (stereo not drawn),-2.6,-5.7,17.3,-4.1,-10.3,50.9*,23.5
C/C(=N\Nc1nc2ccccc2s1)c1ccc2c(c1)OCO2,0.4,-133.3,?,3.9,2.7,6.0,/
O=C(CN1CCN(S(=O)(=O)c2ccc(Cl)cc2)CC1)c1ccc(O)c(O)c1,-6.1,23.2,-2.9,22.0,4.5,71.4*,5.3
C=CCN=c1scc(C)n1/N=C/c1ccc(O)c(O)c1,36.3,-22.9,6.3,18.9,13.7,302.1*,208.4*
CCOC(=O)/C(=C\c1ccc(Cl)cc1)c1nc2sc(C)c(C)c2c(=O)[nH]1,117.7*,37.5,42.7,-2.5,-26.0,59.5*,198.5*
Cc1cc(Br)ccc1NC(=O)CN(C)C(=O)c1ccc2ccccc2n1,/,-20.2,/,-0.5,7.9,0.2,/
CCCc1ccc(OCC(O)CN2CCN(c3ccccn3)CC2)cc1 (stereo not drawn),24.1,8.6,5.0,-1.9,/,0.1,/
c1ccc(-c2ccc(CNC3CC3)cc2)cc1,-0.8,/,6.0,/,-3.5,/,/
O=C(NC1CCCC1)C(c1ccc(Cl)cc1)N(Cc1ccc(F)cc1)C(=O)CCl (stereo not drawn),0.3,3.3,-9.0,8.1,-7.9,112.6*,87.7*
O=C(N/N=C/c1ccc(O)c(O)c1)NC12CC3CC(CC(C3)C1)C2,29.4,31.2,-3.1,41.7*,14.0,144.8*,157.5*
CCOC(=O)c1ccc(N=Cc2c(O)c3ccccc3oc2=O)cc1,2.4,17.1,6.9,3.0,1.0,8.1,/
Cc1ccnc(Nc2nc(-c3ccc(O)c(O)c3)cs2)c1,68.1,-38.1,-2.7,-0.3,9.0,75.9*,181.3*
O=C(Nc1ccc(Br)cc1)C1CCCN(C2=NS(=O)(=O)c3ccccc32)C1 (stereo not drawn),/,28.4,/,-1.4,-0.1,2.7,/
O=C(NCCS(=O)(=O)c1ccc(Br)cc1)c1c(F)cccc1F,0.2,13.6,1.0,2.4,5.1,0.8,/
O=C(Nc1ccc2nn(-c3ccccc3)nc2c1)c1ccc2c(c1)OCCO2,-8.3,17.4,-6.1,-2.1,/,3.5,/
